Screening results deposited in PubChem BioAssay by The Scripps Research Institute Molecular Screening Center.
Most compounds without a hit are left out; they make up all but 3.1% or so of the library.
CHO parental Ca = counter-screen for OX1R antagonists: effect in parental CHO cells. parental CHO-K1, ATP-induced calcium, Fluo-8 fluorescence. inhibition, % at 5.6 µM. hit rate 0.63% among 330,000;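 active = inhibition above that plate's mean sample inhibition plus 3 SD, cut at about 26% in these data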;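 also: 0% = ATP-challenged DMSO wells and 100% = DMSO wells without ATP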
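test system = CHO parental line | reagent = ATP stimulus | measured by = intracellular calcium via Fluo-8 no-wash fluorescent dye | control set = ATP and no-ATP DMSO wells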
GalR3 antag = blocks the human galanin receptor 3 | HEK293 GalR3-CNG cAMP membrane potential fluorescence; galR3 body fused to GalR1 C-terminus | inhibition, % at 3 µM | hit rate 0.44% among 360,000 | AID 651719;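 active = inhibition above the screen-wide average plus 3 SD, cut at about 13% in these data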;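 also: forskolin and galanin both at EC90 stimulate the cells; cAMP rise reported by CNG channel membrane potential dye signal; 0% = forskolin plus galanin with DMSO and 100% = forskolin alone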
Target sequence (O60755 1-299 limits assumed): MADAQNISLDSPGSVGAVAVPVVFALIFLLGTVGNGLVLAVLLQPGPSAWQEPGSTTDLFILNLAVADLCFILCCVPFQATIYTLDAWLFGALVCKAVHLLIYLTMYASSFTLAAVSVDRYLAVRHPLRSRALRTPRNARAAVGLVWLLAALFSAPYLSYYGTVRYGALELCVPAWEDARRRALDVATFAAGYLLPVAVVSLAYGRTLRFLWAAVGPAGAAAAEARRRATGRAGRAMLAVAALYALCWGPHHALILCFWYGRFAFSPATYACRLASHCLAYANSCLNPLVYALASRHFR
OX1R antag-1 = antagonists of human orexin 1 receptor (OX1R); O43613; OX1R-expressing cells, FRET antagonist read-out; inhibition, % at 6.6 µM; hit rate 1.8% among 330,000; in the data active = inhibition mostly above about 38%, no sharp cut-off; inactive = mostly below about 40%;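 also: 0% = agonist challenge alone and 100% = reference antagonist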
OX1R antag-2 = antagonists of human orexin 1 receptor; inhibition, % at 5 µM; AID 434989; O43613; CHO/OX1R cells, Fluo-8 calcium fluorescence, orexin A; hit rate 0.43% among 330,000;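 active = inhibition above its plate's threshold, mean inhibition of all tested compounds on the plate plus 3 SD, cut at about 37% in these data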;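 also: 0% = orexin A challenge wells and 100% = SB-334867-A antagonist wells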
GPR7 antag = antagonists of human GPR7 (neuropeptides B/W receptor 1); GPR7-expressing cells, fluorescence antagonist assay; inhibition, % at 4.4 µM; AID 1861; hit rate 1.1% among 290,000; P48145; in the data active = inhibition above about 16%, passing the limit was not always enough;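 also: cells stimulated with the agonist NPW; 0% = agonist with vehicle and 100% = vehicle without agonist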
Target sequence (P48145 whole entry, looked up): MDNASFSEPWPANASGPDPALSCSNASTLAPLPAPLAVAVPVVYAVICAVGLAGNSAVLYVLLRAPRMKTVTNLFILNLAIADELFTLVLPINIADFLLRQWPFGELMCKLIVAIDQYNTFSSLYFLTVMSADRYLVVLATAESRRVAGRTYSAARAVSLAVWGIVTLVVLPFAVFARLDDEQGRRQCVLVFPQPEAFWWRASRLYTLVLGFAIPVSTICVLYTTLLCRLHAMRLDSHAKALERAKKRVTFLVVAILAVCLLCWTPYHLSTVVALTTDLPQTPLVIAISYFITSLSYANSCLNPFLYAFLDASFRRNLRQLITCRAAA
GPR7 antag conf = confirmation of human GPR7 antagonists; shares compounds with GPR7 antag; GPR7-expressing cells, calcium fluorescence antagonist mode; inhibition, % at 4.4 µM; AID 1952; hit rate 52% among 2,400; in the data active = inhibition above about 24%;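 also: stimulated with the GPR7 agonist NPW; 0% = agonist plus vehicle and 100% = vehicle alone without agonist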
MCHR1 antag = counter-screen for GPR7 antagonists: antagonists of human MCHR1 | AID 2148 | shares compounds with GPR7 antag | inhibition, % at 4.4 µM | hit rate 62% among 2,400 | MCHR1-expressing cells, fluorescence antagonist assay; in the data active = inhibition above about 22%;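 also: 0% = vehicle with agonist and 100% = vehicle without agonist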
* hit, by the source's call; nt = not tested or not shown.

SMILES	CHO parental Ca	GalR3 antag	OX1R antag-1	OX1R antag-2	GPR7 antag	GPR7 antag conf	MCHR1 antag
CN(Cc1ccc(N(C)C)cc1)C(=O)c1cc2ccccc2o1	6	-9	21	7	41*	10	26*
Cc1ccc(-n2c(SCC(=O)N3CCCCC3)nc(O)c(Cc3ccccc3)c2=O)cc1	-12	-8	4	-13	25*	10	4
COc1ccc(N=C/C=C2\C=C(c3ccccc3)OC(C)(C)O2)cc1	-14	-5	11	-38	29*	-10	5
COc1cccc(-c2cc(CNC(=O)[C@H]3O[C@@H](n4cnc(C(N)=O)n4)[C@H](O)[C@@H]3O)no2)c1	nt	1	nt	nt	nt	nt	nt
COc1ccc(NC(=O)C(C)Oc2ccc(/C(C)=N\O)cc2)cc1 (stereo unspecified)	6	-1	6	7	42*	43*	34*
O=C(NCC1CC1)Nc1ccccc1F	-1	-11	-1	12	99*	-7	14
N=c1c(C(=O)NC2CCCCC2)cc2c(=O)n3ccccc3nc2n1CC1CCCO1 (stereo unspecified)	-6	-8	60*	-13	21*	27*	19
CC1(c2ccc(OC(F)F)cc2)NC(=O)N(CC(=O)NC2CCCCC2)C1=O (stereo unspecified)	-18	-5	2	-9	7	nt	nt
Cc1ccc2[nH]c3c(c2c1)CCc1cn[nH]c1-3	3	2	9	-12	23*	8	24*
COc1cccc(Oc2ccc(S(=O)(=O)N3CCCC3)cc2[N+](=O)[O-])c1	11	-3	36	3	31*	-5	15
Cc1cccc(OCC(=O)Nc2ccc3oc(=O)ccc3c2)c1	10	-3	22	8	36*	33*	36*
C/C(CC(=O)Nc1ccc2c(c1)OCCO2)=N\NC(=O)c1ccc([N+](=O)[O-])cc1Cl	-4	-4	64	8	34*	-5	-1
CC(C)(C)c1ccc(C#C[C@@H]2C=C[C@@H](O)[C@@H](COC(=O)Nc3ccccc3)O2)cc1	nt	0	nt	nt	nt	nt	nt
O=C(Nc1nccs1)c1cccc(NC(=O)C(F)(F)F)c1	-1	-4	15	-8	5	nt	nt
COc1cc2[nH]c(=O)n(C3CCCCC3)c(=O)c2cc1OC	-10	5	32	-10	-10	nt	nt
O=C(NCC1COc2ccccc2O1)c1ccc(F)c(S(=O)(=O)N2CCOCC2)c1 (stereo unspecified)	nt	-4	nt	nt	nt	nt	nt
Cc1cccc(N2CCN(S(=O)(=O)c3ccc4c(c3)CC(C)N4C(=O)C3CC3)CC2)c1C (stereo unspecified)	-9	1	10	-12	28*	29*	44*
COc1ccc(NC(=O)CSCC(=O)Oc2c(OC)cccc2OC)cc1	-1	-2	16	-12	nt	nt	nt
Cn1c(Cc2cccc3ccccc23)nnc1SCc1ccc([N+](=O)[O-])cc1	-9	-5	6	-19	29*	1	15
CCN(CC)CCN(C(=O)/C=C/c1cccs1)c1nc2ccc(F)cc2s1	-15	-5	18	-14	11	nt	nt
COc1ccc([C@@H]2[C@@H]3C(=O)N(C(C)(C)C)C(=O)[C@@H]3[C@]3(C)C(=O)N(c4ccc(C)cc4)C(=O)N23)cc1	-30	-9	29	-44	-2	nt	nt
O=C(NCCC(=O)N(Cc1ccco1)Cc1cccs1)c1ccc(Br)cc1	-23	-9	18	-8	nt	nt	nt
CN(C)CCCN(C(=O)C1=COCCO1)c1nc2ccc(Br)cc2s1	-10	-7	15	-17	36*	55*	64*
O=C(C#Cc1ccccc1)c1ccco1	16	-4	23	25	56*	58*	66*
CCC(C)(C)n1nnnc1C(c1ccccc1)N1CCN(Cc2ccccc2)CC1 (stereo unspecified)	-22	-1	8	-18	7	nt	nt
SMILES	CHO parental Ca	GalR3 antag	OX1R antag-1	OX1R antag-2	GPR7 antag	GPR7 antag conf	MCHR1 antag
COc1ccc(C(=O)Nc2ccc(S(=O)(=O)N3CCOCC3)cc2)cc1	-7	-4	4	-16	nt	nt	nt
CCCCN(CC(=O)Nc1c(C)cccc1CC)C(=O)SCC	-22	nt	23	-10	36*	39*	30*
Cc1ccc(OCCn2cc(C(=S)N3CCCC3)c3ccccc32)cc1C	-14	1	-2	-10	27*	29*	68*
CNCCNC[C@H](Cc1cccc2ccccc12)NCCc1ccccc1	-13	-2	16	-15	nt	nt	nt
CN(C)CCCN(C(=O)CCc1ccccc1)c1nc2ccc(Cl)cc2s1	22	-18	6	2	23*	73*	85*
O=C(CN1C(=O)COc2ccc(S(=O)(=O)N3CCCC3)cc21)NC1CC1	-9	6	7	-9	4	nt	nt
O=c1c2ccccc2ncn1-c1cccc(Br)c1	-10	-11	25	-1	-4	nt	nt
CC1c2[nH]c3ccccc3c2CCN1S(C)(=O)=O (stereo unspecified)	-2	-3	16	-18	26*	4	6
COC(=O)C1=C(C)N(Cc2ccc(Br)cc2)C(=S)NC1c1cccc(Br)c1 (stereo unspecified)	nt	-6	nt	nt	nt	nt	nt
Cn1c(=O)c2c(nc(Sc3ncnn3CC(=O)N3CCOCC3)n2C)n(C)c1=O	-8	-6	11	-2	-17	nt	nt
CCCCNC(=S)Nc1ccc(Cl)cc1	5	2	16	3	-6	nt	nt
O=C(O)CC1(CC(=O)Nc2ccc(C(F)(F)F)cc2)CCCC1	0	-10	-9	0	-10	nt	nt
CSc1ncccc1C(=O)NC(C)CCc1ccccc1 (stereo unspecified)	-14	-12	33	8	3	nt	nt
COc1ccc(CC(=O)NCc2nnc(SCc3ccc([N+](=O)[O-])cc3)n2C)cc1	-3	-3	13	1	-9	nt	nt
COc1ccc(-n2c(=S)[nH]c3cc(C(=O)Nc4ccccc4OC)ccc3c2=O)c(OC)c1	-12	-14	8	-9	31*	24*	46*
COc1ccc(C(CCNCc2ccccc2)c2ccc(F)cc2)cc1 (stereo unspecified)	-17	-6	2	-39	24	nt	nt
N#Cc1ccc(NC(=O)Nc2cccc(C#N)c2)cc1	nt	-2	nt	nt	25*	36*	55*
